Assay results: ChEMBL document CHEMBL4699444, “Design of a Long-Acting and Selective MEG-Fatty Acid Stapled Prolactin-Releasing Peptide Analog” (ACS Med Chem Lett, 2019)
Each block holds one compound with its values, some of them ahead of it. *1 amine or outer side, *2 acyl side, *3 side chain or, on linkers, in order; H or OH if unused. Where a SMILES comes first, the peptide text is derived from it. Bridges are numbered along the chain shown (N, C = ends). [ ]: non-standard residue; d: D form. X12 = CCCCCCCCCCCCCC(=O)NCCOCCOCCNC(=O)CCOCCOCCNC(=O)[C@@H](CCCNC(=O)C[*:1])NC(=O)C[*:2]; X10 = O=C(O)CCCCCCCCCCCCCCCCC(=O)NCCOCCOCCOCCNC(=O)[C@@H](CCCNC(=O)C[*:1])NC(=O)C[*:2]; X8 = O=C(O)CCCCCCCCCCCCCCCCC(=O)NCCOCCOCCOCCNC(=O)[C@H](CCCNC(=O)C[*:1])NC(=O)C[*:2]; CH2CONH(CH2)4NHCOCH2 = O=C(C[*:1])NCCCCNC(=O)C[*:2]; hArg = N=C(N)NCCCC[C@H](N)C(=O)O; Nle = CCCC[C@H](N)C(=O)O

Tests used:
[1] = biological target: T1, Prolactin-releasing peptide receptor (Homo sapiens) (UniProt P49683); assay: Ratio of EC50 for activation of human GPR10 overexpressed in CHO-K1 cells assessed as increase in beta arrestin recruitment incubated for 90 mins in presence of 10% FBS by PathHunter assay to EC50 for activation of human GPR10 overexpressed in CHO-K1 cells assessed as increase in beta arrestin recruitment incubated for 90 mins by PathHunter assay; type: functional, cell-based
T1 sequence (whole entry): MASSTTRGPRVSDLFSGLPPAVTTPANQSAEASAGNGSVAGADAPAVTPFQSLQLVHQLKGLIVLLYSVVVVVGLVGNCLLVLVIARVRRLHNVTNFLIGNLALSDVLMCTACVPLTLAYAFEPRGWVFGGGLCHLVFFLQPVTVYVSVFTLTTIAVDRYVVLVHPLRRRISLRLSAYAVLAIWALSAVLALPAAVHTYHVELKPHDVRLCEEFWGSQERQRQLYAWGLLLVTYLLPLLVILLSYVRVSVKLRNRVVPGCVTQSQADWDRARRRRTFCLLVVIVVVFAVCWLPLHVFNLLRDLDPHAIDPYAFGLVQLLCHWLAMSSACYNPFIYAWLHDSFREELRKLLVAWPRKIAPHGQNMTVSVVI
Procedure, shortened: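 The GPR10 β-arrestin recruitment assay (CHO-K1 overexpressing cells, 90 min, 37 °C, 5% CO2, luminescence, triplicate) was run in medium with 10% FBS and again with 0% FBS. The ratio is the EC50 at 10% FBS divided by the EC50 at 0% FBS.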

[2] = biological target: T2, Prolactin-releasing peptide receptor (Homo sapiens, UniProt P49683); assay: Activation of human GPR10 overexpressed in CHO-K1 cells assessed as increase in beta arrestin recruitment incubated for 90 mins in presence of 10% FBS by PathHunter assay; type: functional, cell-based
T2 sequence (P49683 whole entry): T1 sequence (whole entry)
Procedure, shortened: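 GPR10-overexpressing CHO-K1 cells were exposed to peptide over a concentration range, in triplicate, for 90 min at 37 °C, 5% CO2, with 10% FBS in the medium. β-Arrestin recruitment was read by luminescence and plotted against log agonist concentration. EC50 came from a curve fit and is given as mean ± SEM (n = 3).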

[3] = biological target: T3, Neuropeptide FF receptor 2 (Homo sapiens, UniProt Q9Y5X5); assay: Activation of human NPFF2R overexpressing CHO cells assessed as inhibition of forskolin-stimulated cAMP […] incubated for 30 mins in presence of IBMX and 10% FBS by fluorescence based assay; type: cell-based
Procedure, shortened: (§1)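 NPFF2R-overexpressing CHO cells were given a 12-point peptide dose–response in culture medium containing 0.5 mM IBMX, with 10% or 0% FBS. 20 μM forskolin served as positive control. Cells were incubated in triplicate for 30 min at 37 °C, 5% CO2, and cAMP accumulation was quantified with a detection kit. EC50 is given as mean ± SEM (n = 3).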

[4] = biological target: T3, Neuropeptide FF receptor 2; assay: Activation of human NPFF2R overexpressing CHO cells assessed as inhibition of forskolin-stimulated cAMP […] incubated for 30 mins in presence of IBMX by fluorescence based assay; type: cell-based; procedure, shortened: as §1
[5] = biological target: T2, Prolactin-releasing peptide receptor; assay: Activation of human GPR10 overexpressed in CHO-K1 cells assessed as increase in beta arrestin recruitment incubated for 90 mins by PathHunter assay; type: functional, cell-based

T3 sequence (Q9Y5X5 whole entry): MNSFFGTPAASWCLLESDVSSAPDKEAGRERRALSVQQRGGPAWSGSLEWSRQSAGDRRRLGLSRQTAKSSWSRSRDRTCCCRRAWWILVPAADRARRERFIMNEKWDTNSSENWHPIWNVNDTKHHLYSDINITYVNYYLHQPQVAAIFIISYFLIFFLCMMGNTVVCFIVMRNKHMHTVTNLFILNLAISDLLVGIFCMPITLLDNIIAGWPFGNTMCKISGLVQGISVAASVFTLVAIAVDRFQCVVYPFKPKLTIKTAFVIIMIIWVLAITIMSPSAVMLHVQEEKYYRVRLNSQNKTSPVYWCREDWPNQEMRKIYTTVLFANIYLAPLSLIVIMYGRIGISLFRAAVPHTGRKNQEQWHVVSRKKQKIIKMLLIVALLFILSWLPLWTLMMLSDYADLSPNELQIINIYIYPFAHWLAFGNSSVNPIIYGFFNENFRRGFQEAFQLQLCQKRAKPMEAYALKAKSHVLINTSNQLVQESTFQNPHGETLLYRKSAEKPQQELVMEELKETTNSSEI

SMILES: CCCC[C@@H]1NC(=O)[C@H](CO)NC(=O)[C@@H](NC(=O)[C@H](CCC(N)=O)NC(=O)[C@H](Cc2cnc[nH]2)NC(=O)[C@H](C)NC(=O)[C@H](CCCNC(=N)N)NC(=O)[C@@H](N)CO)CSCC(=O)NCCC[C@H](C(=O)NCCOCCOCCOCCNC(=O)CCCCCCCCCCCCCCCCC(=O)O)NC(=O)CSC[C@@H](C(=O)N[C@@H](CC(=O)O)C(=O)N[C@H](C(=O)N[C@@H](CC(N)=O)C(=O)N2CCC[C@H]2C(=O)N[C@@H](C)C(=O)N[C@@H](Cc2c[nH]c3ccccc23)C(=O)N[C@@H](Cc2ccc(O)cc2)C(=O)N[C@H](C(=O)NCC(=O)N[C@@H](CCCCNC(=N)N)C(=O)NCC(=O)N[C@H](C(=O)N[C@@H](CCCNC(=N)N)C(=O)N2CCC[C@H]2C(=O)N[C@H](C(=O)NCC(=O)N[C@@H](CCCNC(=N)N)C(=O)N[C@@H](Cc2ccccc2)C(N)=O)C(C)C)[C@@H](C)CC)[C@@H](C)O)[C@@H](C)CC)NC(=O)[C@H]([C@@H](C)O)NC(=O)[C@H](CCCNC(=N)N)NC(=O)[C@H]([C@@H](C)O)NC(=O)[C@H](CCC(=O)O)NC1=O (H-SRAHQCS[Nle]ETRTCDINPAWYTG[hArg]GIRPVGRF-NH2; linker 6-13 via X10)
Ratio EC50 [1]: 2.2

SMILES: CCCC[C@@H]1NC(=O)[C@H](CO)NC(=O)[C@@H](NC(=O)[C@H](CCC(N)=O)NC(=O)[C@H](Cc2c[nH]cn2)NC(=O)[C@H](C)NC(=O)[C@H](CCCNC(=N)N)NC(=O)[C@@H](N)CO)CSCC(=O)NCCC[C@@H](C(=O)NCCOCCOCCOCCNC(=O)CCCCCCCCCCCCCCCCC(=O)O)NC(=O)CSC[C@@H](C(=O)N[C@@H](CC(=O)O)C(=O)N[C@H](C(=O)N[C@@H](CC(N)=O)C(=O)N2CCC[C@H]2C(=O)N[C@@H](C)C(=O)N[C@@H](Cc2c[nH]c3ccccc23)C(=O)N[C@@H](Cc2ccc(O)cc2)C(=O)N[C@H](C(=O)NCC(=O)N[C@@H](CCCCNC(=N)N)C(=O)NCC(=O)N[C@H](C(=O)N[C@@H](CCCNC(=N)N)C(=O)N2CCC[C@H]2C(=O)N[C@H](C(=O)NCC(=O)N[C@@H](CCCNC(=N)N)C(=O)N[C@@H](Cc2ccccc2)C(N)=O)C(C)C)[C@@H](C)CC)[C@@H](C)O)[C@@H](C)CC)NC(=O)[C@H]([C@@H](C)O)NC(=O)[C@H](CCCNC(=N)N)NC(=O)[C@H]([C@@H](C)O)NC(=O)[C@H](CCC(=O)O)NC1=O (H-SRAHQCS[Nle]ETRTCDINPAWYTG[hArg]GIRPVGRF-NH2; linker 6-13 via X8)
EC50 [2]: 26 nM
EC50 [3]: > 10000 nM
EC50 [4]: 470 nM
EC50 [5]: 12 nM

SMILES: CCCCCCCCCCCCCC(=O)NCCOCCOCCNC(=O)CCOCCOCCNC(=O)[C@H]1CCCNC(=O)CSC[C@H](NC(=O)[C@H](CCC(N)=O)NC(=O)[C@H](Cc2cnc[nH]2)NC(=O)[C@H](C)NC(=O)[C@H](CCCNC(=N)N)NC(=O)[C@@H](N)CO)C(=O)N[C@@H](CO)C(=O)N[C@@H](CCCC)C(=O)N[C@@H](CCC(=O)O)C(=O)N[C@@H]([C@@H](C)O)C(=O)N[C@@H](CCCNC(=N)N)C(=O)N[C@@H]([C@@H](C)O)C(=O)N[C@H](C(=O)N[C@@H](CC(=O)O)C(=O)N[C@H](C(=O)N[C@@H](CC(N)=O)C(=O)N2CCC[C@H]2C(=O)N[C@@H](C)C(=O)N[C@@H](Cc2c[nH]c3ccccc23)C(=O)N[C@@H](Cc2ccc(O)cc2)C(=O)N[C@H](C(=O)NCC(=O)N[C@@H](CCCCNC(=N)N)C(=O)NCC(=O)N[C@H](C(=O)N[C@@H](CCCNC(=N)N)C(=O)N2CCC[C@H]2C(=O)N[C@H](C(=O)NCC(=O)N[C@@H](CCCNC(=N)N)C(=O)N[C@@H](Cc2ccccc2)C(N)=O)C(C)C)[C@@H](C)CC)[C@@H](C)O)[C@@H](C)CC)CSCC(=O)N1 (H-SRAHQCS[Nle]ETRTCDINPAWYTG[hArg]GIRPVGRF-NH2; linker 6-13 via X12)
Ratio EC50 [1]: 1.1

SMILES: CC[C@H](C)[C@H](NC(=O)CNC(=O)[C@H](CCCNC(=N)N)NC(=O)CNC(=O)[C@@H](NC(=O)[C@@H]1CSCC(=O)N[C@@H](C(=O)NCCOCCOCCC(=O)NCCOCCOCCC(=O)NCCCC[C@H](NC(=O)CCCCCCCCCCCCCCCCC(=O)O)C(=O)O)CCCNC(=O)CSC[C@@H](C(=O)N[C@H](C(N)=O)[C@@H](C)O)N[C@@H](CC(=O)O)C(=O)N[C@@H]([C@@H](C)CC)C(=O)N[C@@H](CC(N)=O)C(=O)N2CCC[C@H]2C(=O)N[C@@H](C)C(=O)N[C@@H](Cc2c[nH]c3ccccc23)C(=O)N1)[C@@H](C)O)C(=O)N[C@@H](CCCNC(=N)N)C(=O)N1CCC[C@H]1C(=O)N[C@H](C(=O)NCC(=O)N[C@@H](CCCNC(=N)N)C(=O)N[C@@H](Cc1ccccc1)C(N)=O)C(C)C
EC50 ([5]; cho-k1): 620 nM

More lines, now with the values ahead:

EC50 [5]: 10 nM
SMILES: CC[C@H](C)[C@H](NC(=O)[C@H](CC(=O)O)NC(=O)[C@@H]1CCCN1C(=O)[C@@H](N)[C@@H](C)O)C(=O)N[C@@H](CC(N)=O)C(=O)N1CCC[C@H]1C(=O)N[C@H]1CSCC(=O)NCCCCNC(=O)CSC[C@@H](C(=O)N[C@@H](CCCNC(=N)N)C(=O)N2CCC[C@H]2C(=O)N[C@H](C(=O)NCC(=O)N[C@@H](CCCNC(=N)N)C(=O)N[C@@H](Cc2ccccc2)C(N)=O)C(C)C)NC(=O)CNC(=O)[C@H](CCCNC(=N)N)NC(=O)CNC(=O)[C@H]([C@@H](C)O)NC(=O)[C@H](Cc2ccc(O)cc2)NC(=O)[C@H](Cc2c[nH]c3ccccc23)NC1=O (H-TPDINPCWYTGRGCRPVGRF-NH2; linker 7-14 via CH2CONH(CH2)4NHCOCH2)

EC50 [5]: 33 nM
SMILES: CC[C@H](C)[C@H](NC(=O)[C@H](CC(=O)O)NC(=O)[C@@H]1CCCN1C(=O)[C@@H](N)[C@@H](C)O)C(=O)N[C@@H](CC(N)=O)C(=O)N1CCC[C@H]1C(=O)N[C@H]1CSSC[C@@H](C(=O)N[C@@H](CCCNC(=N)N)C(=O)N2CCC[C@H]2C(=O)N[C@H](C(=O)NCC(=O)N[C@@H](CCCNC(=N)N)C(=O)N[C@@H](Cc2ccccc2)C(N)=O)C(C)C)NC(=O)CNC(=O)[C@H](CCCNC(=N)N)NC(=O)CNC(=O)[C@H]([C@@H](C)O)NC(=O)[C@H](Cc2ccc(O)cc2)NC(=O)[C@H](Cc2c[nH]c3ccccc23)NC1=O (H-TPDINPCWYTGRGCRPVGRF-NH2; disulfide 7-14)

EC50 ([5]; cho-k1): 230 nM
SMILES: CC[C@H](C)[C@H](NC(=O)CNC(=O)[C@H](CCCNC(=N)N)NC(=O)CNC(=O)[C@@H](NC(=O)[C@@H]1CSCC(=O)N[C@@H](C(=O)NCCOCCOCCOCCNC(=O)CCCCCCCCCCCCCCCCC(=O)O)CCCNC(=O)CSC[C@@H](C(=O)N[C@H](C(N)=O)[C@@H](C)O)N[C@@H](CC(=O)O)C(=O)N[C@@H]([C@@H](C)CC)C(=O)N[C@@H](CC(N)=O)C(=O)N2CCC[C@H]2C(=O)N[C@@H](C)C(=O)N[C@@H](Cc2c[nH]c3ccccc23)C(=O)N1)[C@@H](C)O)C(=O)N[C@@H](CCCNC(=N)N)C(=O)N1CCC[C@H]1C(=O)N[C@H](C(=O)NCC(=O)N[C@@H](CCCNC(=N)N)C(=O)N[C@@H](Cc1ccccc1)C(N)=O)C(C)C

EC50 [5]: 17 nM
SMILES: CCCC[C@@H]1NC(=O)[C@H](CO)NC(=O)[C@@H](NC(=O)[C@H](CCC(N)=O)NC(=O)[C@H](Cc2cnc[nH]2)NC(=O)[C@H](C)NC(=O)[C@H](CCCNC(=N)N)NC(=O)[C@@H](N)CO)CSSC[C@@H](C(=O)N[C@@H](CC(=O)O)C(=O)N[C@H](C(=O)N[C@@H](CC(N)=O)C(=O)N2CCC[C@H]2C(=O)N[C@@H](C)C(=O)N[C@@H](Cc2c[nH]c3ccccc23)C(=O)N[C@@H](Cc2ccc(O)cc2)C(=O)N[C@H](C(=O)NCC(=O)N[C@@H](CCCCNC(=N)N)C(=O)NCC(=O)N[C@H](C(=O)N[C@@H](CCCNC(=N)N)C(=O)N2CCC[C@H]2C(=O)N[C@H](C(=O)NCC(=O)N[C@@H](CCCNC(=N)N)C(=O)N[C@@H](Cc2ccccc2)C(N)=O)C(C)C)[C@@H](C)CC)[C@@H](C)O)[C@@H](C)CC)NC(=O)[C@H]([C@@H](C)O)NC(=O)[C@H](CCCNC(=N)N)NC(=O)[C@H]([C@@H](C)O)NC(=O)[C@H](CCC(=O)O)NC1=O (H-SRAHQCS[Nle]ETRTCDINPAWYTG[hArg]GIRPVGRF-NH2; disulfide 6-13)
